Test results: the RNAGym collection of RNA variant scans (doi:10.1038/s41586-018-0170-7)

B1: tRNA (parent)
chain: GUUCCGUUGGCGUAAUGGUAACGCGUCUCCCUCCUAAGGAGAAGACUGCGGGUUCGAGUCCCGUACGGAACG

Variants of: B1
Test: yeast fitness, log relative to wild type (ln ratio); higher = fitter; tRNA-Arg(CCU), competitive growth, 37 C, 1 M NaCl
Procedure, shortened: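 Fitness is the natural log of each genotype's generations divided by the wild type's. Generations were derived as OD-scaled log2 output/input frequency from 125 bp paired-end Illumina counts, weighting replicates by inverse variance. Pools of the tRNA-Arg(CCU) variant library, on a HIS3 centromeric plasmid in BY4742 lacking the chromosomal gene, grew ~6.5 generations (~26.5 h) in SC-HIS 1M NaCl at 37 °C after 4 generations in SC-HIS at 30 °C.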
With GUUCCUUUGGCGUAAUGGUAACGCGUCUCCCUCCUAAGGAGAAGACUGCGGGUUCGAGUCCCGUAUGGGGUG [G6U C66U A69G A70G C71U] the “yeast fitness (ln)” value was -0.293.
With GUUCCUUUGGCGUAAUGGUAACGCGUCUCCCUCCUAAGGAGAAGAUUGCGGGUUCGAGUCCCGUAAGGAUCG [G6U C46U C66A A70U] the “yeast fitness (ln)” value was 0.00243.
With GUUCCUUUGGCGUAAUGGUAACGCGUCUCCCUCCUAAGGAGAAGAUUGCGGGUUCGAGUCCCGUAAGGAGCG [G6U C46U C66A A70G] the “yeast fitness (ln)” value was -0.00887.
For GUUCCUUUGGCGUAAUGGUAACGCGUCUCCCUCCUAAGGAGAAGAUUGCGGGUUCGAGUCCCGUAUGGGGUG [G6U C46U C66U A69G A70G C71U], the “yeast fitness (ln)” value was -0.205.
With GUUCCGUUGGCGUAAUGGUAACGCGUUUCCCUCCUAAGGAGACGACUGCGGGUUCGAGUCCCGUACGGGGUG [C27U A43C A69G A70G C71U] the “yeast fitness (ln)” value was -0.142.
For GUUCCGUUGGCGUAAUGGUAACGCGUUUCCCUCCUAAGGAGACGACUGCGGGUUCGAGUCCCGUACGGAACG [C27U A43C], the “yeast fitness (ln)” value was -0.0182.
For GUUCCUUUGGCGUAAUGGUAACGCGUCUCCCUCCUAAGGAGAAGACUGCGGGUUCGAGUCCCGUACGGAAUG [G6U C71U], the “yeast fitness (ln)” value was -0.261.
In the case of GUUCCUUUGGCGUAAUGGUAACGCGUCUCCCUCCUAAGGAGAAGACUGCGGGUUCGAGUCCCGUAUGGGACG [G6U C66U A69G], the “yeast fitness (ln)” value is reported as -0.527.
With GUUCCUUUGGCGUAAUGGUAACGCGUCUCCCUCCUAAGGAGAAGACUGCGGGUUCGAGUCCCGUAUGGAGCG [G6U C66U A70G] the “yeast fitness (ln)” value was -0.383.
In the case of GUUCCUUUGGCGUAAUGGUAACGCGUCUCCCUCCUAAGGAGAAGACUGCGGGUUCGAGUCCCGUAUGGAUCG [G6U C66U A70U], the “yeast fitness (ln)” value is reported as -0.122.
For GUUCCUUUGGCGUAAUGGUAACGCGUCUCCCUCCUAAGGAGAAGAUUGCGGGUUCGAGUCCCGUAUGGAACG [G6U C46U C66U], the “yeast fitness (ln)” value was -0.0169.
In the case of GUUCCUUUGGCGUAAUGGUAACGCGUCUCCCUCCUAAGGAGAAGAUUGCGGGUUCGAGUCCCGUAAGGAACG [G6U C46U C66A], the “yeast fitness (ln)” value is reported as 0.00404.
With GUUCCUUUGGCGUAAUGGUAACGCGUCUCCCUCCUAAGGAGAAGAUUGCGGGUUCGAGUCCCGUACGGGUUG [G6U C46U A69G A70U C71U] the “yeast fitness (ln)” value was -0.301.
In the case of GUUCCGUUGGCGUAAUGGUAACGCGUUUCCCUCCUAAGGAGAAGACUGCGGGUUCGAGUCCCGUACGGAACG [C27U], the “yeast fitness (ln)” value is reported as -0.0106.
For GUUCCUUUGGCGUAAUGGUAACGCGUUUCCCUCCUAAGGAGAAGACUGCGGGUUCGAGUCCCGUAUGGGAUG [G6U C27U C66U A69G C71U], the “yeast fitness (ln)” value was -0.377.
In the case of GUUCCUUUGGCGUAAUGGUAACGCGUUUCCCUCCUAAGGAGAAGACUGCGGGUUCGAGUCCCGUAUGGAUUG [G6U C27U C66U A70U C71U], the “yeast fitness (ln)” value is reported as -0.36.
For GUUCCUUUGGCGUAAUGGUAACGCGUCUCCCUCCUAAGGAGAAGAUUGCGGGUUCGAGUCCCGUAAGGGAUG [G6U C46U C66A A69G C71U], the “yeast fitness (ln)” value was -0.0515.
With GUUCCUUUGGCGUAAUGGUAACGCGUCUCCCUCCUAAGGAGAAGACUGCGGGUUCGAGUCCCGUAUGGAGUG [G6U C66U A70G C71U] the “yeast fitness (ln)” value was -0.168.
In the case of GUUCCUUUGGCGUAAUGGUAACGCGUCUCCCUCCUAAGGAGAAGACUGCGGGUUCGAGUCCCGUAUGGAUUG [G6U C66U A70U C71U], the “yeast fitness (ln)” value is reported as -0.315.
With GUUCCUUUGGCGUAAUGGUAACGCGUCUCCCUCCUAAGGAGAAGAUUGCGGGUUCGAGUCCCGUAUGGGACG [G6U C46U C66U A69G] the “yeast fitness (ln)” value was -0.376.
With GUUCCUUUGGCGUAAUGGUAACGCGUCUCCCUCCUAAGGAGAAGACUGCGGGUUCGAGUCCCGUAAGGGACG [G6U C66A A69G] the “yeast fitness (ln)” value was 0.00209.
In the case of GUUCCUUUGGCGUAAUGGUAACGCGUCUCCCUCCUAAGGAGAAGACUGCGGGUUCGAGUCCCGUAUGGAACG [G6U C66U], the “yeast fitness (ln)” value is reported as -0.0366.
In the case of GUUCCUUUGGCGUAAUGGUAACGCGUCUCCCUCCUAAGGAGAAGACUGCGGGUUCGAGUCCCGUAAGGAACG [G6U C66A], the “yeast fitness (ln)” value is reported as 0.000896.
For GUUCCUUUGGCGUAAUGGUAACGCGUCUCCCUCCUAAGGAGAAGACUGCGGGUUCGAGUCCCGUAAGGAAUG [G6U C66A C71U], the “yeast fitness (ln)” value was -0.0261.
In the case of GUUCCGUUGGCGUAAUGGUAACGCGUUUCCCUCCUAAGGAGACGACUGCGGGUUCGAGUCCCGUACGGGUUG [C27U A43C A69G A70U C71U], the “yeast fitness (ln)” value is reported as -0.419.
For GUUCCUUUGGCGUAAUGGUAACGCGUCUCCCUCCUAAGGAGAAGAUUGCGGGUUCGAGUCCCGUAUGGAAUG [G6U C46U C66U C71U], the “yeast fitness (ln)” value was -0.183.
With GUUCCUUUGGCGUAAUGGUAACGCGUCUCCCUCCUAAGGAGAAGAUUGCGGGUUCGAGUCCCGUACGGAGUG [G6U C46U A70G C71U] the “yeast fitness (ln)” value was -0.202.
With GUUCCGUUGGCGUAAUGGUAACGCGUUUCCCUCCUAAGGAGACGACUGCGGGUUCGAGUCCCGUACGGGGCG [C27U A43C A69G A70G] the “yeast fitness (ln)” value was -0.235.
In the case of GUUCCGUUGGCGUAAUGGUAACGCGUUUCCCUCCUAAGGAGACGACUGCGGGUUCGAGUCCCGUACGGGUCG [C27U A43C A69G A70U], the “yeast fitness (ln)” value is reported as -0.204.
In the case of GUUCCUUUGGCGUAAUGGUAACGCGUCUCCCUCCUAAGGAGAAGAUUGCGGGUUCGAGUCCCGUAAGGAGUG [G6U C46U C66A A70G C71U], the “yeast fitness (ln)” value is reported as -0.15.
In the case of GUUCCUUUGGCGUAAUGGUAACGCGUCUCCCUCCUAAGGAGAAGAUUGCGGGUUCGAGUCCCGUAAGGAUUG [G6U C46U C66A A70U C71U], the “yeast fitness (ln)” value is reported as -0.394.
With GUUCCUUUGGCGUAAUGGUAACGCGUCUCCCUCCUAAGGAGAAGAUUGCGGGUUCGAGUCCCGUAUGGAUUG [G6U C46U C66U A70U C71U] the “yeast fitness (ln)” value was -0.302.
With GUUCCUUUGGCGUAAUGGUAACGCGUCUCCCUCCUAAGGAGAAGAUUGCGGGUUCGAGUCCCGUAUGGGUCG [G6U C46U C66U A69G A70U] the “yeast fitness (ln)” value was -0.235.
In the case of GUUCCUUUGGCGUAAUGGUAACGCGUCUCCCUCCUAAGGAGAAGAUUGCGGGUUCGAGUCCCGUAUGGGGCG [G6U C46U C66U A69G A70G], the “yeast fitness (ln)” value is reported as -0.275.
With GUUCCUUUGGCGUAAUGGUAACGCGUCUCCCUCCUAAGGAGAAGAUUGCGGGUUCGAGUCCCGUAAGGGGCG [G6U C46U C66A A69G A70G] the “yeast fitness (ln)” value was -0.00994.
In the case of GUUCCUUUGGCGUAAUGGUAACGCGUCUCCCUCCUAAGGAGAAGAUUGCGGGUUCGAGUCCCGUAAGGGUCG [G6U C46U C66A A69G A70U], the “yeast fitness (ln)” value is reported as -0.302.
With GUUCCUUUGGCGUAAUGGUAACGCGUCUCCCUCCUAAGGAGAAGACUGCGGGUUCGAGUCCCGUAUGGGUUG [G6U C66U A69G A70U C71U] the “yeast fitness (ln)” value was -0.481.
